# High-throughput results (PubChem)
# Ba/F3 V617F tox = reduced viability of JAK2V617F-dependent Ba/F3 cells, primary screen, JAK2V617F inhibitor project, cell-based, Ba/F3 EpoR-JAK2V617F, luminescence; 220,000 compounds, 1.1% hits; inhibition, % at 5.6 µM; ATP luminescence;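 active = inhibition above the campaign mean plus 3 SD over all tested compounds, cut at about 24% in these data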;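 also: cytokine-independent growth of Ba/F3 cells driven by EpoR plus mutant JAK2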
# BaF3 tox = parental Ba/F3 cell viability inhibition, counter-screen for JAK2V617F inhibitor project, murine pro-B, CellTiter-Glo luminescence. CellTiter-Glo ATP luminescence. inhibition, % at 5.6 µM. 220,000 compounds, 1.1% hits;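 active = inhibition above a per-campaign cutoff, the mean inhibition of all tested compounds plus 3 SD, cut at about 27% in these data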
# bCat nuc transl = modulators of beta-catenin nuclear translocation, primary screen, imaging, HeLa cells, immunofluorescence, high-content. nuclear translocation activity, % at 5 µM. 190,000 compounds, 0.3% hits;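 active = nuclear translocation activity above 50% at 5 µM, with a well cell count of 50 or more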;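 also: per-cell ratio of nuclear to cytoplasmic median beta-catenin stain intensity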
#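 Technique: fluorescence imaging of beta-catenin antibody stain plus DAPI / Material: human HeLa cell line / Incubation: compound treatment 24 h, 37°C, 5% CO2 / Read-out basis: % activation of per-cell nuclear versus cytoplasmic median beta-catenin signal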
# IEC-6 tox = cytotoxicity in IEC-6 intestinal epithelial cells, primary screen, cytotoxicity control for KLF5 inhibitor project, cell-based, luminescence; IEC-6 cytotoxicity, luminescence viability; 290,000 compounds, 0.78% hits; inhibition, % at 5 µM
# MT stabilizer = microtubule stabilizers in HeLa cells, primary screen, imaging, high-content imaging; HeLa tubulin immunostaining HCS, 24 h; share of cells brighter than vehicle mean+2SD; % tubulin-high responders, % at 10 µM; 200,000 compounds, 0.83% hits; AID 2205, 2009;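 active = plate Z-score above 3 for both tubulin-high and condensed-nucleus cell shares, with cell loss under 80%, at 10 µM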;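 also: anti alpha tubulin signal scored within the nucleus-defined area of each cell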
# KLF5 inhibitor = KLF5 expression inhibitors, primary screen, DLD-1 cells, luminescence; DLD-1 KLF5 promoter-luciferase reporter; inhibition, % at 5 µM; 290,000 compounds, 0.23% hits; AID 1700, 2009;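 active = inhibition above a per-plate limit of that plate's mean compound inhibition plus 3 SD, cut at about 60% in these data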;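 also: higher means less KLF5 promoter-driven luciferase light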
# IEC-6 cytotox cf = cytotoxic compounds in IEC-6 epithelial cells, confirmation, cytotoxicity control, cell-based, luminescence; AID 1907, 2009; IEC-6 rat intestinal epithelial viability; 1,900 compounds, 63% hits; inhibition, % at 5 µM; shares compounds with IEC-6 tox
# Numbers stand for hits; n = inactive; x = no result shown. Sampled rows, rich in hits. Any-hit rate of the full collection: about 2.1%. Rule as the data show it, unless noted: active = inhibition above about 22%; inactive = the rest.
SMILES,Ba/F3 V617F tox,BaF3 tox,bCat nuc transl,IEC-6 tox,MT stabilizer,KLF5 inhibitor,IEC-6 cytotox cf
CCOc1ccc(NC(=O)c2ccc(CC)s2)c([N+](=O)[O-])c1,n,n,n,n,n,n,x
CCCCNc1ncnc2c1cnn2-c1ccccc1,64.5,65.9,77.1,38.3,31.9,n,28.8
CCC(C)/C(C)=N/NC(=O)CNS(=O)(=O)c1ccc([N+](=O)[O-])cc1 (centres undefined),n,n,n,n,n,n,x
COc1cccc(/C=N/n2c(-c3n[nH]c4c3CCC4)n[nH]c2=S)c1O,n,n,n,n,n,n,x
COc1ccc(-n2nc(C#N)c(Cl)cc2=O)cc1,n,n,n,29,n,n,n
CN1CCC(NC(=S)Nc2cccc([N+](=O)[O-])c2)CC1,n,n,n,n,n,n,x
CNc1nc(-c2ccccn2)nnc1-c1ccccc1,n,n,n,n,n,n,x
COc1cccc(C(=O)Nc2cccc(-c3nc4ncccc4o3)c2C)c1,n,n,n,n,n,n,x
Cc1nc(-c2ccccc2)sc1C(=O)NN,n,n,n,n,n,n,x
CSCCOC(=O)c1[nH]c2c(c1C)C(=O)CC(c1ccco1)C2 (centres undefined),72.1,72.5,92.4,73.5,n,n,48.3
CNC[C@@H](CC1CCCCC1)NC[C@H](CC(C)C)NCCc1cccc(C(F)(F)F)c1,x,x,x,n,x,n,x
O=C(CC1(O)C(=O)N(C/C=C/c2ccccc2)c2ccccc21)c1ccccn1 (centres undefined),92.1,93.3,n,89.4,n,n,32.5
CC12CC3(C)CC(C)(C1)CC(C(=O)NCCc1ccc(S(N)(=O)=O)cc1)(C2)C3,x,x,x,n,x,n,x
COc1cc2ncnc(NCc3ccc(F)cc3)c2cc1OC,x,x,x,25,x,n,32
COc1ccc(N(C(=O)Cn2nnc(-c3ccccc3F)n2)C(C(=O)NCC2CCCO2)c2ccc(Cl)cc2)cc1 (centres undefined),n,n,n,n,n,n,x
CCc1ccc(NC(=O)CSc2nnc(C)c(=O)n2N)cc1,x,x,x,n,x,n,x
COc1ccc(C(N)=S)cc1,n,n,n,n,n,n,x
COc1ccc(S(=O)(=O)Nc2cc3c(C(C)=O)c(C)oc3c3ccccc23)cc1,79.4,78.2,x,83.3,n,n,55.2
NCCCNc1nc(N)c([N+](=O)[O-])c(NC2CCCCC2)n1,x,x,x,46,x,n,43
C/C(=N\NC(=O)c1cccc(F)c1)c1ccc(Br)s1,n,n,n,24,34,n,32
N#Cc1c(NC(=O)/C=C/c2ccco2)sc2c1CCCC2,90.9,89.7,106.5,92.7,n,n,78.4
CCCCn1c(SCc2c(C)noc2C)nc2cc(S(N)(=O)=O)ccc21,68,62,n,30,n,n,n
Cc1ccc(CS(=O)(=O)c2ncc(Cl)c(C(=O)Nc3nnc(C(C)C)s3)n2)cc1,x,x,x,36,x,n,n
CCOC(=O)c1cc(=O)[nH]c2ccccc12,n,n,n,n,n,n,x
O=C(NC12CC3CC(CC(C3)C1)C2)c1ccc(Br)o1,x,x,x,n,x,n,x
SMILES,Ba/F3 V617F tox,BaF3 tox,bCat nuc transl,IEC-6 tox,MT stabilizer,KLF5 inhibitor,IEC-6 cytotox cf
Cc1ccc(CNC(=O)CN(C(=O)C2(C)CC(=O)N=C3C=CC=CN32)c2ccccc2F)cc1 (centres undefined),x,x,x,n,x,n,x
Cc1ccc2nc(NCc3ccccc3)[nH]c2c1,85,76,n,82,22,n,51
O=C(NCc1ccc2c(c1)OCO2)c1nc(S(=O)(=O)Cc2ccccc2F)ncc1Cl,x,x,x,35,x,n,n
CCN1CCN(c2ccc(NC(=O)c3ccc([N+](=O)[O-])o3)cc2Cl)CC1,76,48,n,70,n,n,45
CCCNS(=O)(=O)c1cccc(C(=O)OCc2cc(=O)oc3cc(OC)ccc23)c1,x,x,x,62.5,x,n,n
COc1ccc(N(CC(=O)Nc2cc(Cl)ccc2C)S(=O)(=O)c2c(C)noc2C)cc1,x,x,x,63.5,x,n,44.0
C1=C(CCNc2ncnc3c2[nH]c2ccccc23)CCCC1,73,63,n,39,n,n,24
C/C(=N\NC(=O)c1cc(C2CC2)nc2ccccc12)c1ccc(O)cc1O,x,x,x,51.0,x,n,43.4
Cn1c(N)c(C(=O)COC(=O)CSc2ccccc2)c(=O)n(C)c1=O,n,n,n,n,n,n,x
Cc1[nH]nc(Nc2ccc(Br)cc2)c1[N+](=O)[O-],n,n,n,35,x,n,n
Cc1ccc(S(=O)(=O)Nc2cccc(N(C)S(C)(=O)=O)c2)cc1[N+](=O)[O-],96.9,95.0,n,22.8,n,n,n
Cc1cccc(Nc2nc(-c3ccncc3)cs2)c1,n,n,n,65,n,n,75
CC(C)(C)NC(=O)CN(C(=O)CCC(=O)Nc1nccs1)c1ccc(F)cc1,x,x,x,n,x,n,x
CCOc1ccc(S(=O)(=O)NCc2cccnc2)cc1NC(=O)c1ccccc1F,x,x,x,33.4,x,n,n
COc1cc2c(ccc3cc(OC)c(OC)c(O)c32)cc1O,x,x,n,x,x,x,x
N#Cc1c(-c2ccccc2)cc(-c2cccs2)nc1SCC(=O)O,x,x,x,n,x,n,x
CCOC(=O)c1ccc(NC(=O)c2nc(S(=O)(=O)Cc3ccccc3)ncc2Cl)cc1,x,x,x,49.9,x,n,n
CC1CC(C)C[N+](=C2C=C(N3CCCC3)CC(C)(C)C2)C1 (centres undefined),91.6,71.7,n,34.9,n,n,23.0
Cc1ccc(NC(=S)N2CCN(Cc3ccccc3)CC2)cc1,n,n,n,n,n,n,x
COc1ccc(NS(=O)(=O)c2cc(NC(=O)c3ccc(=O)[nH]c3)ccc2N2CCCC2)cc1,x,x,x,42.0,x,n,24.7
O=C(C(=O)N1CCCc2ccccc21)c1cn(CC(=O)N2CCOCC2)c2ccccc12,n,n,n,n,n,n,x
COc1ccc(S(=O)(=O)N2CCOC2CNC(=O)C(=O)NCCN2CCOCC2)cc1OC (centres undefined),x,x,x,n,x,n,x
CCCCCC(=O)Oc1cccc(N2C(=O)C3CCCCC3C2=O)c1 (centres undefined),n,n,n,n,n,n,x
CCCCc1ccc(NC(=O)CSC2=C(C#N)C(c3ccco3)C3=C(CCCC3=O)N2)cc1 (centres undefined),n,n,n,n,n,n,x
CC(=O)Nc1ccc(Sc2ncnc3scc(-c4ccccc4)c23)cc1,n,n,n,n,n,n,x
SMILES,Ba/F3 V617F tox,BaF3 tox,bCat nuc transl,IEC-6 tox,MT stabilizer,KLF5 inhibitor,IEC-6 cytotox cf
CC(=O)N(/N=C/c1ccc([N+](=O)[O-])o1)c1nc2ccccc2c(=O)n1-c1ccccc1,n,n,n,55,x,n,n
CC(=O)/C(C#N)=C1\NC(=O)C(Cc2ccc(F)cc2)S1 (centres undefined),n,n,n,72,x,n,48
Cc1ccc(/C=N/NC(=O)c2cc(-c3ccccc3)nc3ccccc23)o1,x,x,x,n,x,n,x
Cc1cc2c(NCCc3ccccc3)ncnc2s1,x,x,x,22,x,n,22
CC(=O)Nc1ccc(NS(=O)(=O)c2cc(-c3cnc(C4CC4)o3)ccc2C)cc1,x,x,x,23,x,n,24
O=[N+]([O-])c1ccc(N/N=C2/CCCCC2c2ccccn2)cc1 (centres undefined),n,n,n,n,n,n,x
